# Legend:
# [1] = In vitro PKa value was determined; format: physicochemical
# Plasmodium falciparum = assay: In vitro minimum inhibiting concentration for schizont maturation from ring stage parasite over 40 hrs; format: functional
# In short: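 P. falciparum NF-54 kept in RPMI-1640 with 25 mM HEPES and 1% D-glucose. Rieckmann microassay: compound at […] in duplicate wells with parasitized cells, 37 °C in a candle jar for 36–40 h. Giemsa-stained smears were read by microscopy for ring-to-trophozoite/schizont maturation. MIC taken as the concentration that blocks complete maturation to schizonts.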
# [2] = Partition coefficient (logP); format: physicochemical; conditions: octanol/water
pKa [1],MIC (Plasmodium falciparum) [µg/mL],logP [2],SMILES
2.88,10,1.68,O=[N+]([O-])c1ccc(Nc2nc(NCc3ccccc3)nc(NCc3ccccc3)n2)cc1
2.58,1,0.356,O=[N+]([O-])c1ccc(Nc2nc(NC3CCCCC3)nc(NC3CCCCC3)n2)cc1
2.12,2,0.92,O=[N+]([O-])c1ccc(Nc2nc(N3CCN(Cc4ccccc4)CC3)nc(N3CCN(Cc4ccccc4)CC3)n2)cc1
2.98,10,-0.06,O=[N+]([O-])c1ccc(Nc2nc(N3CCOCC3)nc(N3CCOCC3)n2)cc1
3.82,64,2.94,CC1(C)N=C(N)N=C(N)N1c1ccc(Cl)cc1 [CYCLOGUANIL]
3.62,50,2.46,O=[N+]([O-])c1ccc(Nc2nc(N3CCCC3)nc(N3CCCC3)n2)cc1
2.86,10,1.64,O=[N+]([O-])c1ccc(Nc2nc(N3CCN(c4ccccc4)CC3)nc(N3CCN(c4ccccc4)CC3)n2)cc1
1.88,1,0.228,CN1CCN(c2nc(Nc3ccc([N+](=O)[O-])cc3)nc(N3CCN(C)CC3)n2)CC1
2.32,2,0.396,CCCCNc1nc(NCCCC)nc(Nc2ccc([N+](=O)[O-])cc2)n1
3.68,50,2.84,CC(C)(C)Nc1nc(Nc2ccc([N+](=O)[O-])cc2)nc(NC(C)(C)C)n1
3.13,10,1.94,O=[N+]([O-])c1ccc(Nc2nc(Nc3cccc(F)c3)nc(Nc3cccc(F)c3)n2)cc1
3.95,50,2.54,O=[N+]([O-])c1ccc(Nc2nc(N3CCCCC3)nc(N3CCCCC3)n2)cc1
2.86,50,-0.56,O=[N+]([O-])c1ccc(Nc2nc(NCCO)nc(NCCO)n2)cc1
2.94,10,1.64,O=[N+]([O-])c1ccc(Nc2nc(N3CCc4cccnc4C3)nc(N3CCc4cccnc4C3)n2)cc1
3.05,10,2.06,CCN(CC)c1nc(Nc2ccc([N+](=O)[O-])cc2)nc(N(CC)CC)n1
2.64,2,0.372,O=[N+]([O-])c1ccc(Nc2nc(NC3CCCCCC3)nc(NC3CCCCCC3)n2)cc1
1.96,1,0.345,O=[N+]([O-])c1ccc(Nc2nc(NCCCn3ccnc3)nc(NCCCn3ccnc3)n2)cc1

# From ChEMBL document CHEMBL1144265, “Syntheses of 2,4,6-trisubstituted triazines as antimalarial agents” (Bioorg Med Chem Lett, 2005)
